Assay results taken from ChEMBL document CHEMBL1154200, “Steroidal glycosides from Agave utahensis and their cytotoxic activity” (J Nat Prod, 2009).
In brackets after ≈: the same amount, converted by molar mass. Activity calls are given as the source filed them. The rule behind the calls is not given here.

Assays:
HL-60 [1] = assay: Cytotoxicity against human HL60 cells at 10 ug/mL after 72 hrs by MTT assay
HL-60 [2] = assay: Cytotoxicity against human HL60 cells after 72 hrs by MTT assay; format: functional, cell-based; conditions: HL-60, 72 h
Procedure, shortened: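 HL-60 cells kept in RPMI 1640 with heat-inactivated 10% FBS, penicillin and streptomycin. Seeded at 4 × 10^4 cells/mL and preincubated 24 h at 37 °C in air/CO2 (19:1). Sample added in EtOH-H2O (1:1) to final 0.1-10 µg/mL, vehicle alone in controls. Incubated 72 h more, growth read by modified MTT (Sargent and Taylor). IC50 taken from dose-response curve. Triplicate.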

HL-60 [3] = assay: Induction of DNA fragmentation in human HL60 cells at 20 ug/ml after 18 hrs by agarose gel electrophoresis; format: functional, cell-based
Procedure, shortened: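 HL-60 cells treated 18 h at 37 °C at 0, 10 or 20 µg/mL, with 10 µg/mL etoposide as reference. Genomic DNA extracted from 2 × 10^6 cells by kit with RNase A step. Run on 2% agarose in 40 mM Tris-acetate (pH 7.4) at 50 V for 1 h. Ladder pattern viewed under UV.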

HL-60 [4] = assay: Induction of apoptosis in human HL60 cells assessed as caspase-3 activation at 20 ug/ml after 6 hrs; format: functional, cell-based
Procedure, shortened: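 HL-60 cells (2 × 10^6) treated 6 h at 37 °C at 0, 10 or 20 µg/mL, with 10 µg/mL etoposide as reference, then lysed on ice. Lysate equivalent to 200 µg protein mixed with reaction buffer containing DEVD-pNA. Incubated 2 h at 37 °C, released pNA read at 405 nm. Mean ± SE of triplicates.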

HL-60 [5] = assay: Induction of apoptosis in human HL60 cells by morphology study; format: functional, cell-based

Row | SMILES | Activity (HL-60 [1]) | IC50 (HL-60 [2]) | Activity (HL-60 [5]) | other results
1 | C[C@@H]1CC[C@@]2(OC1)O[C@H]1C[C@H]3[C@@H]4CC[C@@H]5C[C@@H](O[C@@H]6O[C@H](CO)[C@H](O[C@@H]7O[C@H](CO)[C@@H](O)[C@H](O)[C@H]7O)[C@H](O)[C@H]6O[C@@H]6O[C@H](CO)[C@@H](O)[C@H](O)[C@H]6O)[C@@H](O)C[C@]5(C)[C@H]4CC[C@]3(C)[C@H]1[C@@H]2C | inactive | – | – | –
2 | CO[C@]1(CC[C@@H](C)CO[C@@H]2O[C@H](CO)[C@@H](O)[C@H](O)[C@H]2O)O[C@H]2C[C@H]3[C@@H]4CC[C@@H]5C[C@@H](O[C@@H]6O[C@H](CO)[C@@H](O[C@@H]7O[C@H](CO)[C@@H](O)[C@H](O)[C@H]7O)[C@H](O)[C@H]6O)CC[C@]5(C)[C@H]4CC[C@]3(C)[C@H]2[C@@H]1C | inactive | – | – | –
3 | C[C@@H]1CC[C@@]2(OC1)O[C@H]1C[C@H]3[C@@H]4CC[C@@H]5C[C@@H](O[C@@H]6O[C@H](CO)[C@@H](O[C@@H]7O[C@H](CO)[C@@H](O)[C@H](O)[C@H]7O)[C@H](O)[C@H]6O)CC[C@]5(C)[C@H]4CC[C@]3(C)[C@H]1[C@@H]2C | – | 4.9 mg/L (≈ 6.61 µM) | Active | Activity (HL-60 [3]): Active; Activity (HL-60 [4]): Active
4 | C[C@@H]1CC[C@@]2(OC1)O[C@H]1C[C@H]3[C@@H]4CC[C@@H]5C[C@@H](O[C@@H]6O[C@H](CO)[C@@H](O[C@@H]7O[C@H](CO)[C@@H](O)[C@H](O)[C@H]7O)[C@H](O)[C@H]6O)CC[C@]5(C)[C@H]4CC(=O)[C@]3(C)[C@H]1[C@@H]2C | inactive | – | – | –
5 | C[C@@H]1CC[C@@]2(OC1)O[C@H]1C[C@H]3[C@@H]4CC[C@@H]5C[C@@H](O[C@@H]6O[C@H](CO)[C@H](O[C@@H]7O[C@H](CO)[C@@H](O)[C@H](O)[C@H]7O[C@@H]7O[C@H](CO)[C@@H](O)[C@H](O)[C@H]7O)[C@H](O)[C@H]6O)[C@@H](O)C[C@]5(C)[C@H]4CC[C@]3(C)[C@H]1[C@@H]2C | inactive | – | – | –
6 | C[C@@H]1CC[C@@]2(OC1)O[C@H]1C[C@H]3[C@@H]4CC[C@@H]5C[C@@H](O[C@@H]6O[C@H](CO)[C@@H](O[C@@H]7O[C@H](CO)[C@@H](O)[C@H](O)[C@H]7O)[C@H](O)[C@H]6O)[C@@H](O)C[C@]5(C)[C@H]4CC[C@]3(C)[C@H]1[C@@H]2C | inactive | – | – | –
7 | C[C@@H]1CC[C@@]2(OC1)O[C@H]1C[C@H]3[C@@H]4CC[C@@H]5C[C@@H](O[C@@H]6O[C@H](CO)[C@H](O)[C@H](O[C@@H]7O[C@H](CO)[C@@H](O)[C@H](O)[C@H]7O)[C@H]6O)CC[C@]5(C)[C@H]4CC[C@]3(C)[C@H]1[C@@H]2C | – | 7 mg/L (≈ 9.45 µM) | inactive | –
8 | C[C@@H]1CC[C@@]2(OC1)O[C@H]1C[C@H]3[C@@H]4CC[C@@H]5C[C@@H](O[C@@H]6O[C@H](CO)[C@H](O)[C@H](O[C@@H]7O[C@H](CO)[C@@H](O)[C@H](O)[C@H]7O)[C@H]6O)CC[C@]5(C)[C@H]4CC(=O)[C@]3(C)[C@H]1[C@@H]2C | inactive | – | – | –
9 | C[C@@H]1CC[C@@]2(OC1)O[C@H]1C[C@H]3[C@@H]4CC[C@@H]5C[C@@H](O[C@@H]6O[C@H](CO)[C@H](O[C@@H]7O[C@H](CO)[C@@H](O)[C@H](O)[C@H]7O[C@@H]7O[C@H](CO)[C@@H](O)[C@H](O)[C@H]7O)[C@H](O)[C@H]6O)CC[C@]5(C)[C@H]4CC[C@]3(C)[C@H]1[C@@H]2C | – | 4.9 mg/L (≈ 5.43 µM) | Active | Activity (HL-60 [4]): Active
